Assay outcomes deposited in PubChem BioAssay by several laboratories.
Sampled rows, rich in hits. Any-hit rate of the full collection: about 5.7%.
T cruzi repl = blocks replication of Trypanosoma cruzi. T. cruzi beta-gal in NIH3T3, luminescence, 90 h. inhibition, % (concentration not given with the values). 1.4% of 300,000 active. AID 1885;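 active = mean inhibition across valid replicates above about 55%, limit read from the data; inconclusive = mean below that limit but half or more replicates reach it; inactive = mean below it, under half of replicates reach it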;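 also: signal also drops with host cell toxicity which is not excluded here; 0% = plate median of DMSO wells and 100% = zero luminescence signal; higher percent means less beta-gal luminescence so fewer parasites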
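Incubation – ≥90 h infection period, 3 h prior cell attachment · System – NIH/3T3 fibroblasts plus reporter T. cruzi · Doses – compound pinned at 50 nL/well, DMSO · Read-out basis – percent inhibition of parasite-derived β-gal signal · Signal – luminescent β-galactosidase signal after 60 min lysis · Also added – 5000 T. cruzi trypomastigotes/well · Medium – Low-serum DMEM with 2% FBS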
CSC inhib = cancer stem cell inhibition. inhibition, % at 7.5 µM. AID 2717. 1.1% of 300,000 active. cancer stem cell-like cells viability, luminescence; in the data active = inhibition above about 75%; inconclusive = no clear call, values can overlap the other calls; tested in HMLE shEcad cells
SKKanGAS inh = SKKanGAS growth inhibition; S. pyogenes SKKanGAS, kanamycin growth, BacTiter-Glo, 6 h; inhibition, % at 7.5 µM; 1.3% of 300,000 active; AID 1662;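 active = mean replicate score, as percent of positive control median, at least 50; inconclusive = mean below 50 but one replicate at or above 50; inactive = mean and every replicate below 50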;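 also: strain carries kanamycin resistance gene driven by streptokinase promoter and grows in 40 µg/ml kanamycin; loss of luminescence reflects streptokinase promoter inhibition or plain growth inhibition; 0% = median of DMSO wells and 100% = positive control at its reference dose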
Calb FLC = C. albicans growth modulation with fluconazole. C. albicans CaCi-2 + fluconazole, Alamar Blue growth, 48 h. growth inhibition, % (concentration not given with the values). 0.57% of 300,000 active;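 active = growth inhibition above about 58% in most replicates, limit read from the data, passing the limit was not always enough; inconclusive = exactly half the replicates above a set limit; inactive = most replicates below a set limit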;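 also: all wells also contain fluconazole at 8 µg/ml as a sub-toxic cotreatment; 0% = median of DMSO wells and 100% = median of geldanamycin control wells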
Beta apoptosis = blocks beta cell apoptosis | INS-1E cytokine-induced death, ATP luminescence, 48 h; percent of positive-control rescue, neutral wells zero | 0.8% of 300,000 active | protection from apoptosis, % (test concentration not listed);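 active = Every replicate reaches about 75%, or at least half do and their mean reaches it too, limit read from the data; inconclusive = At least half of replicates reach the limit but their mean does not; inactive = Under half of replicates reach the limit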;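 also: 0% = cytokine-treated negative control wells and 100% = positive control rescue; higher means more ATP so stronger rescue from cytokine killing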
Mdm2 MdmX PPI = inhibitors of human Mdm2/MdmX interaction | O15151+Q00987 | SaOS-2 split-luciferase Mdm2/MdmX complementation, luminescence | inhibition, % at 8 µM | 3% of 330,000 active | AID 485346;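 active = inhibition of at least 50% at 8 µM in the primary screen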
Target sequence (O15151 whole entry, looked up): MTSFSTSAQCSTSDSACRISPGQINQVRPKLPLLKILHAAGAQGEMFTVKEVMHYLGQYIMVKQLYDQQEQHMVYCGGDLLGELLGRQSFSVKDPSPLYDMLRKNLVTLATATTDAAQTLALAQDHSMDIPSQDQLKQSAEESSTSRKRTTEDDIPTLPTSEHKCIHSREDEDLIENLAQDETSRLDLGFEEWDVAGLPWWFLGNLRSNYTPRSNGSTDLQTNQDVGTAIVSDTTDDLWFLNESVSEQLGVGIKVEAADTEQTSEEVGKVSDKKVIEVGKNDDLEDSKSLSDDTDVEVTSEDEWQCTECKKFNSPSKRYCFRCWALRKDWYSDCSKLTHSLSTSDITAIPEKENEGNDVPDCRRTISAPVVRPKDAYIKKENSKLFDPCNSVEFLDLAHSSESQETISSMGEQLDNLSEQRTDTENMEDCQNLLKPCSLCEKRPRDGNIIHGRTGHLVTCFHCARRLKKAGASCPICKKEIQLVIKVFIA
Target sequence (Q00987 whole entry, looked up): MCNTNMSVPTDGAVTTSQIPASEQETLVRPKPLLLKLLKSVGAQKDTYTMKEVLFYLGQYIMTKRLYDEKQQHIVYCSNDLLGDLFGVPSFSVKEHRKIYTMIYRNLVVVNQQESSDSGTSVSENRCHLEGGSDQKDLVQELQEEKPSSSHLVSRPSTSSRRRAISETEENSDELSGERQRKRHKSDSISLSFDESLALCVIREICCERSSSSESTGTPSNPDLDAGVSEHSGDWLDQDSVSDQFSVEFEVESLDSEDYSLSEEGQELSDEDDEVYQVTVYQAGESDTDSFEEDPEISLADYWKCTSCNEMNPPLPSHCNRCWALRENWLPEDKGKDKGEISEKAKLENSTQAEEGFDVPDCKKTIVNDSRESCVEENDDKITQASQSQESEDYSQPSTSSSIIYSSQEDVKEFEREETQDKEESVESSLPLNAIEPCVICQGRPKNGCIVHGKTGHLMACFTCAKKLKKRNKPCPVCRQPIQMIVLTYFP
Mdm2 MdmX conf = human Mdm2/MdmX binding inhibition, confirmed. luminescent assay. 55% of 10,000 active. shares compounds with Mdm2 MdmX PPI. inhibition, % at 8 µM. AID 489028; in the data active = inhibition above about 40%
FLuc counter = counter-screen for Mdm2/MdmX inhibitors: full-length luciferase; shares compounds with Mdm2 MdmX PPI; AID 504607; inhibition, % at 8 µM; 77% of 6,200 active; SaOS-2 full-length luciferase counterscreen, luminescence;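 active = mean inhibition at 8 µM reaching about 37%, which flags the compound as non-specific, limit read from the data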;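 also: p53-null SaOS-2 cells with luciferase driven by a doxycycline-inducible promoter; compound on cells about two nights before reading with doxycycline added after day one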
Starred values were filed as active, the others as inactive; ? = inconclusive; / = no result shown.

SMILES	T cruzi repl	CSC inhib	SKKanGAS inh	Calb FLC	Beta apoptosis	Mdm2 MdmX PPI	Mdm2 MdmX conf	others
CCOc1ccc(S(=O)(=O)N2CCN(C(=O)C3CC3C)CC2)cc1 (configuration not stated)	/	-12.2	/	/	-2.7	5.0	/
CCOC(=O)C1=CNS(=O)(=O)NC1c1ccc2ccccc2c1 (configuration not stated)	/	/	/	/	/	-6.6	/
O=c1c(-c2c(O)cc(O)c3c2O[C@H](c2ccc(O)cc2)CC3)c(-c2ccc(O)cc2)oc2cc(O)cc(O)c12	/	/	/	/	1.6	22.5	/
CCOC(=O)C1=CNS(=O)(=O)NC1c1ccc(C(F)(F)F)cc1 (configuration not stated)	/	/	/	/	/	-5.8	/
CCOC(=O)CS(=O)(=O)c1nc(-c2ccc(F)cc2)cc(C(F)(F)F)n1	-76.9	99.1*	-2.3	2.9	/	100.3*	98.1*	FLuc counter=51.5*
Fc1cccc(CNc2ncnc3cc(Cl)ccc23)c1F	12.7	-1.1	-1.9	22.3	25.9	28.1	/
COc1ccc(CC(=O)N(Cc2ccccc2)c2cccc(C)c2)cc1OC	19.2	-9.1	14.5	16.4	-3.2	-2.9	/
CCOC(=O)C(=Cc1ccc(OCc2ccc([N+](=O)[O-])cc2)c(OC)c1)C(=O)OCC	-23.1	116.0*	-0.6	-6.4	6.4	98.9*	33.5
Cc1ccc(S(=O)(=O)n2ccc3c(OCCOCCNCc4ccc(F)cc4)cccc32)cc1	55.3*	59.5	7.9	0.7	29.8	53.9*	23.4
COc1ccc2c(-c3ccc(OCCN4CCCCC4)cc3)c(-c3ccccc3OC)sc2c1	/	/	/	/	/	62.7*	16.4
CCOC(=O)C(C)Oc1cccc2c(=O)n(CC(=O)NCc3ccc4c(c3)OCO4)ccc12 (configuration not stated)	-14.6	54.9	-6.3	-2.1	16.6	53.8*	58.9*	FLuc counter=56.8*
O=C1CC(c2cc(F)ccc2F)c2cc3c(cc2N1)CCC3 (configuration not stated)	-11.2	54.4	-3.9	21.3	-1.2	51.8*	52.1*	FLuc counter=71.9*
CCN1CCN(c2oc(-c3ccccc3)nc2S(=O)(=O)c2ccc(C)cc2)CC1	/	/	/	/	/	6.6	/
COC(=O)c1ccc(CNC(=O)c2ccc(S(=O)(=O)N(C)c3ccccc3OC)cc2)cc1	/	-15.7	/	/	1.5	12.8	/
COc1ccc(C[C@H]2CN3C(=NC[C@@H]3Cc3ccccc3)N2CCNC(=O)CCC2CCCCC2)cc1	24.3	127.7*	10.3	55.9	100.8*	88.3*	28.0	FLuc counter=53.7*
CCOC(=O)COn1c(=O)c(-c2ccc(OC)c(OC)c2)[n+]([O-])c2ccccc21	2.8	-13.2	6.1	0.7	28.1	92.7*	29.4
Cc1cc(C(C)(C)C)c(OC(=O)[C@@H]2OC(c3ccccc3)=C[C@H]2c2ccccc2)c(C(C)(C)C)c1	/	?	/	/	2.5	3.0	/
COc1ccccc1CNC(=O)N1CCN(c2ccccc2Cl)CC1	16.5	2.7	1.1	-3.9	-3.8	-2.5	/
CCC1(C)Cc2c(sc(NC(=S)NC(=O)c3ccccc3)c2C#N)CO1 (configuration not stated)	-4.7	43.6	19.3	-0.6	10.6	-0.5	/
COCCOC(=O)c1[nH]c2c(c1C)C(=O)CC(c1ccco1)C2 (configuration not stated)	-39.2	53.8	-3.5	4.0	18.0	33.6	/
OCCNc1nc(Nc2ccccc2)nc2ccccc12	41.5	3.4	6.3	-0.4	5.2	10.9	/
CCOC(=O)c1c(C)nn(Cc2ccccc2)c1N	-15.0	/	9.6	5.9	-2.1	-0.7	/
CCc1ccc(C(=O)NNC(=O)CN2C(=O)NC(CC)(c3ccccc3)C2=O)cc1 (configuration not stated)	-0.2	-3.1	-5.8	-2.8	/	26.1	/
COc1ccc(OCCSCc2nnc(NC(=O)Nc3ccc(Cl)cc3)s2)cc1	7.2	21.2	0.6	?	15.5	63.5*	2.6
COc1cccc(N2CCN(C(=O)c3ccc(CS(=O)c4ccccc4C)o3)CC2)c1 (configuration not stated)	7.7	54.1	6.5	15.6	7.2	50.9*	50.5*	FLuc counter=73.8*
COc1ccccc1Cn1c(=S)[nH]c2cc(C(=O)N3CCN(c4ccccc4OC)CC3)ccc2c1=O	-27.6	-6.9	-19.0	-2.7	-5.9	60.8*	42.5*	FLuc counter=54.0*
CCN1/C(=C/c2ccc3ccccc3[n+]2CCCS(=O)(=O)[O-])C=Cc2cc(C)ccc21	3.3	19.4	15.3	-3.6	30.5	/	/
